According to PubChem BioAssay:
Calls of active or inactive are those of the source.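 Rule for the calls, unless noted: active = NADPH fluorescence slope more negative than the mean of all samples by about 3 SD, 99.7% confidence; inactive = the rest.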

Experiments:
[1] = inhibitors of TNFa-induced NFkB p65 translocation, primary screen, imaging, HUVEC, MLSMR starter and 10KST1 sets (AID 438;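 active = inhibition above 20% together with a positive visual image hit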;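 note: compound added about 3h40 before a 20 min TNFalpha stimulation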;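 for inhibition: signal is the nuclear over cytoplasmic p65 intensity ratio per well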); settings: HUVEC TNFa-induced p65 nuclear translocation; cell count: measured here: nuclei count (cytotoxicity indicator), at 2.08 µM; inhibition: at 2 µM, stronger effect = higher value, 0% TNFa-plus-vehicle, 100% no-TNFa wells
[2] = endothelial E-selectin expression blockers – imaging, HUVEC, immunofluorescence, MLSMR starter and 10KST1 sets, primary screen (AID 487;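 active = visually confirmed hit in the image check and inhibition above 20%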;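 for inhibition: signal is fraction of cell area covered by stained E-selectin grains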;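 for nuclei count: 100% = median nuclei count of all wells on the same plate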); settings: HUVEC TNFalpha-induced E-selectin immunofluorescence imaging, at 2 µM; inhibition: stronger effect = higher value; nuclei count: measured here: cell number, toxicity
[3] = Primary imaging screen for DUSP6 inhibitors that restore phospho-Erk in transfected HeLa cells, chemical complementation (AID 609;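 active = compounds giving at least 50% inhibition in the cell-based MKP-3 phosphatase rescue imaging test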;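 for inhibition: phospho-Erk level distribution per well compared with pooled transfected vehicle control wells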); settings: HeLa MKP-3 transfected, phospho-Erk imaging KS statistic, at 10 µM, cells stimulated with TPA for 15 min
[4] = target: Dual specificity protein phosphatase 6 (Homo sapiens) (UniProt Q16828); experiment: as above; settings: HeLa MKP-3 transfected, phospho-Erk imaging KS statistic; at 10 µM; stronger effect = higher value; cells stimulated with TPA for 15 min
[5] = target: Voltage-gated potassium channel subunit beta-2 (Rattus norvegicus) (UniProt P62483); experiment: inhibitors of rat Kvbeta2 reductase activity – biochemical, NADPH fluorescence, primary screen (AID 622;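 active = fluorescence slope higher than the sample average by over 3 SD, cut at about -0.22 in these data, passing the limit was not always enough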;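 note: slope of raw intensity against log time taken from 70 to 1610 s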); settings: recombinant KvBeta, 4-cyanobenzaldehyde reduction, at 10 µM, stronger effect = higher value
[6] = target: Voltage-gated potassium channel subunit beta-2 (Rattus norvegicus) (UniProt P62483); experiment: enhancers of rat Kvbeta2 NADPH turnover – biochemical, NADPH fluorescence, primary screen (AID 623); settings: Recombinant KvBeta, NADPH fluorescence decrease slope, 10 min; at 10 µM; stronger effect = lower value;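 note: fluorescence intensity change per second fitted from 20 to 320 s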
[7] = target: Muscarinic acetylcholine receptor M4 (Homo sapiens) (UniProt P08173); experiment: M4-linked GIRK flux change, two-sided – cell-based, HEK293 M4/GIRK, thallium flux, BTC-AM, M4 allosteric agonist project, primary screen (AID 625;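 active = fluorescence slope after compound addition differing from the mean of all tested samples at 99.7% confidence, mostly higher but some lower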;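 note: thallium influx through GIRK channels coupled to M4 in HEK293 cells with BTC-AM dye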); settings: at 10 µM, actives lie on both sides
Summary of the method: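 Material: HEK293 cells with M4 receptor and GIRK channels; Times: cells overnight at 37 °C, BTC-AM loading 1 h, reads 2 min total; Technique: kinetic BTC-AM fluorescence sampled at 1 Hz, 10 s pre-addition baseline; Read-out basis: slope over 15–24 s of trace normalized to starting intensity; Controls: carbachol positive, DMSO negative.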

[8] = inhibitors of larval lipid processing in zebrafish, primary screen, whole organism, PED6 fluorescence, gall bladder and intestine (AID 686;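 active = a full or partial loss of lipid-probe fluorescence in the fish gall bladder, intestine or both, judged by eye; inactive = no fluorescence loss, or compound toxic to the fish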;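 note: larvae 5 to 7 days old with five fish per well; signal comes from phospholipase A2 cleavage of quenched PED6 carried via bile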); settings: Zebrafish larvae PED6 lipid processing, fluorescence scoring; screened at 20 µM (by protocol)
Summary of the method: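 Incubation: overnight exposure of larvae to compound plus PED6 / Test system: live zebrafish larvae aged 5-7 days, whole organism / Amount: 5 larvae per well / Read-out basis: visual per-well fluorescence inhibition score / Signal: visual fluorescence microscopy scoring of gall bladder, gut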

[9] = loss of swimming-algae plug formation – whole organism, Chlamydomonas reinhardtii, WT vs cilia-less mutant, absorbance, 96-well, primary screen (AID 463189;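 active = inhibition at or above 50% relative to wild type and mutant plate controls; inactive = inhibition below 50%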;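 note: 0% = wild type cc124 cells in DMSO and 100% = ciliumless bld1 mutant cells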); settings: Chlamydomonas reinhardtii gravitaxis, OD600 absorbance, 2 days; at 10 µM; stronger effect = higher value
[10] = measured here: cell density z-score
[11] = measured here: nuclear c-Myc green intensity z-score
[12] = measured here: nuclear pErk red intensity z-score, stronger effect = higher value

Muscarinic acetylcholine receptor M4 (Homo sapiens), sequence (P08173 whole entry, looked up): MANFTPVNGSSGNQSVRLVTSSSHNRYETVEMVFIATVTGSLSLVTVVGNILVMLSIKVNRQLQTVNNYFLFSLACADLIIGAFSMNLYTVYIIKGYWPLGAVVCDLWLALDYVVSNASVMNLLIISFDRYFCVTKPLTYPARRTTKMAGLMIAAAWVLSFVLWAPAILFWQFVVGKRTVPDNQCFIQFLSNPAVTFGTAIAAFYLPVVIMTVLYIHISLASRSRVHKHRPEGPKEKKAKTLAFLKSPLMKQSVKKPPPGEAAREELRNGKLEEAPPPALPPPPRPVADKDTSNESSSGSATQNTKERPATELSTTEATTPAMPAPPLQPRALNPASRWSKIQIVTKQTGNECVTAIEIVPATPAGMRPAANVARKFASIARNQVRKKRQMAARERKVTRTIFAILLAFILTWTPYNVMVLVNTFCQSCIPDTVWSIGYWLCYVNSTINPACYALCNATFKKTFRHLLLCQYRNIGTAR
Dual specificity protein phosphatase 6 (Homo sapiens), sequence (Q16828 whole entry, looked up): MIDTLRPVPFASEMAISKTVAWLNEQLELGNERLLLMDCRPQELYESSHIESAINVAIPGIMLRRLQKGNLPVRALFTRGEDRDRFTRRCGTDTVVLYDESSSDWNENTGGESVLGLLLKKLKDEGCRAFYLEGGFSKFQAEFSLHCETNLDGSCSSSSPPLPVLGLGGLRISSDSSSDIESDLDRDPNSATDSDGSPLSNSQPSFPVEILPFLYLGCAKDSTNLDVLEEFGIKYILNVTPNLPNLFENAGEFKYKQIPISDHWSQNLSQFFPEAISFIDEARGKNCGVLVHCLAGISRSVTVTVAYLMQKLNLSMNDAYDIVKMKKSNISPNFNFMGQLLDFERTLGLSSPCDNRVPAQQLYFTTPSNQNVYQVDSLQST
Voltage-gated potassium channel subunit beta-2 (Rattus norvegicus), sequence (P62483 whole entry, looked up): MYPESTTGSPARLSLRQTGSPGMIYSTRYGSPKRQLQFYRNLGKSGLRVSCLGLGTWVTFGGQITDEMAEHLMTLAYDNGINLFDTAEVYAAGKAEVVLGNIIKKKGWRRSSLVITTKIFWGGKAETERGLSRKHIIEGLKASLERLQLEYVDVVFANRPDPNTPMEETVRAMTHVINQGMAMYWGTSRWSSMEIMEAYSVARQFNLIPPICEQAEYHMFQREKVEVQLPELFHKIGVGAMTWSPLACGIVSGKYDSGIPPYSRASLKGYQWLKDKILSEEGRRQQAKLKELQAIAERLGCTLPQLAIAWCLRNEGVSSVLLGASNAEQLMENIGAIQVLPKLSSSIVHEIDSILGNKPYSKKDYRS

SMILES	cell count [1]	inhibition [1]	inhibition [2]	nuclei count [2]	z-score [3, 10]	z-score [3, 11]	z-score [3, 12]	inhibition [4]	fluorescence slope [5]	NADPH fluorescence slope [6]	fluorescence slope [7]	outcome [8]	inhibition [9]
Cc1cccc(NC(=O)c2cc(N3CCOCC3)nc3ccccc23)c1	620	-13.1% (inactive)	-446% (inactive)	148%	-1.06	1.5	2.96	-11.5% (inactive)	-0.438 (inactive)	-7.5e-05 (inactive)	0.00519 (inactive)	inactive	-4.1% (inactive)
Cn1c(N)c(C#N)c2c(c1=S)CSC(C)(C)C2	571	-20% (inactive)	-64.2% (inactive)	144%	0.44	-1.23	-1.03	25.8% (inactive)	-0.446 (inactive)	-6.4e-06 (inactive)	0.00454 (inactive)	inactive	9.9% (inactive)
O=C(C1CCCCC1)N1CCCn2c1nc1ccccc12	466	-4.2% (inactive)	40.4% (inactive)	93.7%	0.0435	0.0435	-0.166	-0.233% (inactive)	-0.481 (inactive)	-3.7e-05 (inactive)	0.00633 (inactive)	inactive	-20.3% (inactive)
CC1=C(C#N)C(=O)OC(C)(C)C1	660	-3.9% (inactive)	-22.9% (inactive)	101%	-2.1	0.204	-1.02	-1.98% (inactive)	-0.489 (inactive)	-7.4e-05 (inactive)	0.00496 (inactive)	inactive	-18.3% (inactive)
CCCCCSc1nc(N2CCOCC2)c2c(c1C#N)CC(C)(C)OC2	527	-4.1% (inactive)	47.4% (inactive)	82.5%	-0.00236	0.148	-1.7	-11.4% (inactive)	-0.426 (inactive)	1.5e-05 (inactive)	0.00771 (inactive)	inactive	16.6% (inactive)
COc1cccc(Cn2c(NCc3ccco3)nc3c2c(=O)n(C)c(=O)n3C)c1	704	-6.1% (inactive)	-198% (inactive)	180%	0.733	0.0104	0.0373	27.8% (inactive)	-0.476 (inactive)	-0.000112 (inactive)	0.00767 (inactive)	inactive	0.377% (inactive)
CSc1nc2[nH]c3c(c2c2ncnn12)CCCC3	547	-3.6% (inactive)	37.3% (inactive)	171%	-0.205	-0.317	-0.0331	1.98% (inactive)	-0.379 (inactive)	-4.9e-05 (inactive)	0.00321 (inactive)	inactive	44.1% (inactive)
COCCCn1c(C)nc2c(c1=O)c1nc3ccccc3nc1n2CCc1ccccc1	709	4.3% (inactive)	18.7% (inactive)	162%	-0.739	-0.364	-0.291	-9.53% (inactive)	-0.341 (inactive)	-5.1e-05 (inactive)	0.00467 (inactive)	inactive	8.3% (inactive)
O=C1C2ON(c3ccccc3)C(c3cccnc3)C2C(=O)N1c1ccc(Cl)c(Cl)c1 (stereo not drawn)	666	-5.7% (inactive)	-61.8% (inactive)	147%	-0.87	0.124	-0.00603	-5.62% (inactive)	-0.479 (inactive)	-2.8e-05 (inactive)	0.00562 (inactive)	inactive	11.2% (inactive)
CCCCOC(=O)c1ccc(NC(=O)CSc2nncn2C)cc1	507	-8.4% (inactive)	-82.5% (inactive)	168%	-0.268	-0.273	0.565	-0.624% (inactive)	-0.456 (inactive)	-6.8e-05 (inactive)	0.00538 (inactive)	inactive	5.5% (inactive)
COC(=O)c1sc2nc(N3CCCCC3)c3c(c2c1N)CC(C)(C)N(C)C3	365	-3.8% (inactive)	-114% (inactive)	173%	-0.314	1.33	0.691	3.42% (inactive)	-0.155 (active)	8.1e-06 (inactive)	0.00431 (inactive)	inactive	7.69% (inactive)
Cc1cc(C)n(-c2ncnc3sc(C)c(C)c23)n1	577	-0.8% (inactive)	-64.7% (inactive)	157%	0.455	0.0261	1.38	19.8% (inactive)	-0.293 (inactive)	-3.5e-05 (inactive)	0.00669 (inactive)	inactive	-1.64% (inactive)
O=C(Cc1ccccc1)Nc1cccc(-c2nnc(-c3ccco3)o2)c1	665	-8.6% (inactive)	46.6% (inactive)	188%	0.0893	1.04	1.35	-9.53% (inactive)	-0.485 (inactive)	-5.1e-05 (inactive)	0.00851 (inactive)	inactive	-2.78% (inactive)
CCN(CC)CCCN1C(=O)C(=O)/C(=C(/O)c2ccc(OC)cc2)C1c1ccco1 (stereo not drawn)	651	-11.9% (inactive)	43.5% (inactive)	185%	0.516	0.587	0.462	-0.233% (inactive)	-0.471 (inactive)	-0.000107 (inactive)	0.0055 (inactive)	inactive	-7.38% (inactive)
Cc1cc(O)ccc1-c1cnc2ccccc2n1	695	2% (inactive)	-163% (inactive)	166%	-0.391	1.61	0.545	-6.06% (inactive)	-0.482 (inactive)	-6.2e-05 (inactive)	0.00527 (inactive)	inactive	-11.2% (inactive)
CCCC(C)n1[nH]c(=O)cc1N (stereo not drawn)	395	-2.2% (inactive)	-101% (inactive)	137%	1.2	-1.78	-0.211	30.7% (inactive)	-0.46 (inactive)	-0.000101 (inactive)	0.00418 (inactive)	inactive	27.7% (inactive)
CCn1nc(NC(=O)c2ccco2)c2cc3ccccc3nc21	700	-11.3% (inactive)	-20.2% (inactive)	168%	-0.0808	0.362	-0.0698	-6.48% (inactive)	-0.404 (inactive)	-4.1e-05 (inactive)	0.0055 (inactive)	inactive	-8.58% (inactive)
C=C(C)Cn1c(-c2ccc(OC)cc2)nc2ccccc21	377	0.8% (inactive)	-113% (inactive)	157%	-0.296	-0.903	0.627	-6.86% (inactive)	-0.461 (inactive)	-0.000111 (inactive)	0.00384 (inactive)	inactive; toxic	25.6% (inactive)
Cn1c(NCc2ccccc2)nc2c1c(=O)n(Cc1ccccc1)c(=O)n2C	694	-5.5% (inactive)	-54.8% (inactive)	172%	0.899	-0.674	1.21	5.95% (inactive)	-0.461 (inactive)	-8.2e-05 (inactive)	0.00535 (inactive)	inactive	6.49% (inactive)
O=S(=O)(/C=C/c1ccccc1)Nc1ccc2c(c1)OCO2	371	-6.3% (inactive)	-96.3% (inactive)	154%	0.539	-2	0.714	-2.59% (inactive)	-0.476 (inactive)	-9.8e-05 (inactive)	0.00384 (inactive)	inactive	4.72% (inactive)
O=C1CC(NCc2ccncc2)C(=O)N1c1ccc(Cl)cc1 (stereo not drawn)	479	2.2% (inactive)	-20.1% (inactive)	150%	0.96	-0.274	-0.794	2.71% (inactive)	-0.464 (inactive)	-3.3e-05 (inactive)	0.00465 (inactive)	inactive	25.9% (inactive)
